Measured values from ChEMBL document CHEMBL3286264, “Discovery of novel and selective SIRT6 inhibitors” (J Med Chem, 2014).
Blank lines part the entries; values can stand above or below the compound they belong to. Calls of active or inactive are those of the source. The calls are words filed in the database; no cut-off is given here.

Key:
[1] = biological target: T1, NAD-dependent protein deacylase sirtuin-6 (Homo sapiens, UniProt Q8N6T7); experiment: Inhibition of SIRT6 (unknown origin) at 200 uM by fluorescence-based assay
[2] = biological target: T1, NAD-dependent protein deacylase sirtuin-6; experiment: Inhibition of SIRT6 in human BxPC3 cells assessed as increase in H3K9 acetylation at 100 uM after 18 hrs by immunoblot analysis; type: cell-based; details: BXPC-3
Summary of the method: (§1)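 BxPC-3 cells plated 4 × 10^5 per well, adhered 24 h, then given 100 μM compound or matching DMSO (final DMSO 2–6‰) for varying times. Lysates (30 μg) resolved on 15% SDS-PAGE and immunoblotted for acetyl-H3K9 and total H3 with ECL. Acetyl-H3K9 normalized to total H3 and expressed as % versus vehicle-treated cells.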

BXPC-3 [3] = experiment: Increase in [14C]-2-deoxy-D-glucose uptake in human BxPC3 cells at 200 uM after 18 hrs by scintillation counting analysis relative to control; type: functional
Summary of the method: (§2)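 Human BxPC-3 or rat L6 cells (6 × 10^5/well) treated in triplicate for 18 h with 200 μM (final) compound in complete medium. Uptake measured with 0.5 mM 2-deoxy-D-glucose/[14C]-2-deoxy-D-glucose (0.5 μCi/well) in KRH buffer for 5 min at 37 °C. Cells lysed in 0.1% SDS for scintillation counting. Uptake in presence of cytochalasin B plus phloretin subtracted. Expressed relative to untreated.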

BXPC-3 [4] = experiment: Increase in GLUT1 expression in human BxPC3 cell surface at 100 uM after 24 hrs by flow cytometry; type: functional, cell-based
Summary of the method: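 BxPC-3 cells plated 4 × 10^5 per well, allowed to adhere 24 h, then exposed 24 h to 100 μM compound or DMSO vehicle. Cells trypsinized, fixed 10 min in 100% methanol at −20 °C, stained with anti-GLUT-1 antibody then anti-mouse IgG2a (each 30 min, 4 °C). Analysed by flow cytometry, 10.000 events/sample.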

[5] = biological target: T1, NAD-dependent protein deacylase sirtuin-6; experiment: Inhibition of SIRT6 in human BxPC3 cells assessed as increase in H3K9 acetylation at 100 uM after >18 hrs by immunoblot analysis; type: cell-based; details: BXPC-3; summary of the method: as §1
Homo sapiens [6] = organism: Homo sapiens; experiment: Selectivity ratio of IC50 for SIRT1 (unknown origin) to IC50 for SIRT6 (unknown origin)
Summary of the method: (§3)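 Deacetylase activity measured with commercial fluorescence-based SIRT1, SIRT2 or SIRT6 kits per manufacturer's instructions. Compounds from 50 mM DMSO stocks, tested from 8 μM to 5 mM. IC50 derived by logarithmic nonlinear regression. Three independent determinations per compound.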

L6 = experiment: Increase in [14C]-2-deoxy-D-glucose uptake in rat L6 cells at 200 uM after 18 hrs by scintillation counting analysis relative to control; type: functional; summary of the method: as §2
Homo sapiens [7] = organism: Homo sapiens; experiment: Selectivity ratio of IC50 for SIRT2 (unknown origin) to IC50 for SIRT6 (unknown origin); summary of the method: as §3
[8] = biological target: T2, NAD-dependent protein deacetylase sirtuin-1 (Homo sapiens, UniProt Q96EB6); experiment: Inhibition of SIRT1 (unknown origin); summary of the method: as §3
T2 sequence (Q96EB6 whole entry): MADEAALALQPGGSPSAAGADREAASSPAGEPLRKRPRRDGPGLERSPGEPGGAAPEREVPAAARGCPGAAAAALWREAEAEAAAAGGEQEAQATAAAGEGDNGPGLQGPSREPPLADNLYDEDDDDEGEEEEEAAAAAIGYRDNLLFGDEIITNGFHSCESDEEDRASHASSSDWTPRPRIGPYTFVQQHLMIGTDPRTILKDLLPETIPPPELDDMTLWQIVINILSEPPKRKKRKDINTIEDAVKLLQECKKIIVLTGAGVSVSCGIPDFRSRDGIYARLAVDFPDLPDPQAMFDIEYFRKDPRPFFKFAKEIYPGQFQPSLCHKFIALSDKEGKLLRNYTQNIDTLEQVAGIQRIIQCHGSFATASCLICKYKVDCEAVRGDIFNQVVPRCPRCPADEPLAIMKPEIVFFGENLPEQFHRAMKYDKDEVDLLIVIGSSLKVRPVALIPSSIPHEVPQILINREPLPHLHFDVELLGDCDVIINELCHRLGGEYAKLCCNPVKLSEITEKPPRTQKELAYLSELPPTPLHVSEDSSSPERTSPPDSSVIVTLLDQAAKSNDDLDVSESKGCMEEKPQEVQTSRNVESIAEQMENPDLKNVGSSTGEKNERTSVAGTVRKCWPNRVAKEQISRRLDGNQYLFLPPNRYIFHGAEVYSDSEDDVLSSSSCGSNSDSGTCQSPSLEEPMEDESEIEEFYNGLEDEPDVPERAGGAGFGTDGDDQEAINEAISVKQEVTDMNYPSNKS

[9] = biological target: T1, NAD-dependent protein deacylase sirtuin-6; experiment: Inhibition of SIRT6 (unknown origin); summary of the method: as §3
BXPC-3 [10] = experiment: Inhibition of PMA-induced TNF-alpha secretion in human BxPC3 cells at 100 uM incubated for overnight prior to stimulation of PMA for 24 hrs by ELISA; type: functional; details: BXPC-3, 24 h
Summary of the method: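 BxPC-3 cells (3 × 10^5/well) allowed to adhere 24 h, then incubated overnight with 100 μM compound or vehicle. Stimulated 24 h with 25 ng/mL PMA. TNF-α in supernatants measured by DuoSet ELISA. Expressed as % inhibition.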

BXPC-3 [11] = experiment: Increase in GLUT1 expression in human BxPC3 cells at 12.5 to 200 uM after 24 hrs by Western blotting analysis; type: functional, cell-based
Summary of the method: (§4)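 BxPC-3 cells plated 4 × 10^5 per well and allowed to adhere 24 h. Treated either 24 h at the stated concentrations or for a time course at 200 μM. Lysed in Tris-HCl pH 7.5/NaCl/NP40 buffer. 30 μg protein run on 15% SDS-PAGE and transferred to PVDF. GLUT-1 and γ-tubulin detected by immunoblotting with ECL.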

[12] = biological target: T3, NAD-dependent protein deacetylase sirtuin-2 (Homo sapiens, UniProt Q8IXJ6); experiment: Inhibition of SIRT2 (unknown origin); summary of the method: as §3
T3 sequence (Q8IXJ6 whole entry): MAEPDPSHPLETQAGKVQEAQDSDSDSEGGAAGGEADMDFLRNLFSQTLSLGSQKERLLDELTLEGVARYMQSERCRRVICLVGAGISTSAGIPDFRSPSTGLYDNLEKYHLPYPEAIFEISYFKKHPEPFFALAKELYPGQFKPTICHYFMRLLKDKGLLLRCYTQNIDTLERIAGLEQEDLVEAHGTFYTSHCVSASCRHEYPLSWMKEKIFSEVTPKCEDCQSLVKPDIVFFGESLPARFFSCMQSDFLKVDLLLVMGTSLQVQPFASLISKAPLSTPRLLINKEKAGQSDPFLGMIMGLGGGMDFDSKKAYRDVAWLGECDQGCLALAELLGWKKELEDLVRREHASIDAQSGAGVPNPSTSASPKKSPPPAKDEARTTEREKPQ

BXPC-3 [13] = experiment: Increase in GLUT1 expression in human BxPC3 cells at 200 uM after 6 hrs by Western blotting analysis; type: functional, cell-based; summary of the method: as §4

T1 sequence (Q8N6T7 whole entry): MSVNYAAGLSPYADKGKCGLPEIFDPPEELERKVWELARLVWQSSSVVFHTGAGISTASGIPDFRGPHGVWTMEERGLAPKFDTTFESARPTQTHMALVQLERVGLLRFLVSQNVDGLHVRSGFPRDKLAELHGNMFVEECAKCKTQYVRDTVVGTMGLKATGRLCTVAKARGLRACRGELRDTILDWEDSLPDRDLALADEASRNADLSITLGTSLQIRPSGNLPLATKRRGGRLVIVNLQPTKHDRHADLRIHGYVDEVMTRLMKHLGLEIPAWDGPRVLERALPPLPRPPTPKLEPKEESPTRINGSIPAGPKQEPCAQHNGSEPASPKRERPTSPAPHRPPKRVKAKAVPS

Structure (SMILES): CCOc1ccc(NC2SC(=O)NC2=O)cc1 (stereo unspecified)
inhibition [1]: inactive

Structure (SMILES): O=c1[nH]c(=O)c2cc(S(=O)(=O)Nc3ccc(Oc4cccnc4)cc3)ccc2[nH]1
inhibition [2]: Active
fold change (FC) (BXPC-3 [3]): 1.3
Activity (BXPC-3 [4]): Active
inhibition [5]: inactive
Ratio IC50 (Homo sapiens [6]): 2.96
fold change (FC) (L6): 1.98
Ratio IC50 (Homo sapiens [7]): 1.07
IC50 [8]: 314 µM
IC50 [9]: 106 µM
inhibition at 100 µM (BXPC-3 [10]): 73%
Activity (BXPC-3 [11]): Active
inhibition [1]: 100%
IC50 [12]: 114 µM

Structure (SMILES): NC(=O)c1ccc[n+](CCCCCC[n+]2cccc(C(N)=O)c2)c1
inhibition [1]: inactive

Structure (SMILES): O=C(Nc1ccc(NS(=O)(=O)c2ccc(Oc3ccc([N+](=O)[O-])cc3)cc2)cc1)c1ccccc1
inhibition [1]: inactive

Structure (SMILES): O=C(CSc1nc[nH]n1)CSc1nc[nH]n1
inhibition [1]: inactive

Structure (SMILES): Cc1nc(=O)c2c([nH]1)CC1CCC(C2)N1Cc1ccc2c(c1)CC(C)O2 (stereo unspecified)
inhibition [1]: inactive

Structure (SMILES): CC1(CCC(=O)O)NC(=O)NC1=O (stereo unspecified)
inhibition [1]: inactive

Structure (SMILES): O=C1NC(=O)C2(CCCCCC2)N1
inhibition [1]: inactive

Structure (SMILES): O=c1cc(-c2ccccc2)[nH]c(=O)[nH]1
inhibition [1]: inactive

The next lines start with results.

inhibition [1]: inactive
Structure (SMILES): O=C(CSCc1ccc(Cl)c(Cl)c1)Nc1cnc(O)nc1O

inhibition [2]: Active
inhibition [5]: inactive
Ratio IC50 (Homo sapiens [6]): 19.1
Ratio IC50 (Homo sapiens [7]): 9.63
IC50 [8]: 3470 µM
IC50 [9]: 181 µM
inhibition [1]: 66%
IC50 [12]: 1740 µM
Structure (SMILES): N=C(Nc1ccccc1)SC1CC(=O)N(c2ccc(C(=O)O)cc2)C1=O (racemic)
fold change (FC) (BXPC-3 [3]): 3.09
fold change (FC) (L6): 1.55
Activity (BXPC-3 [13]): Active
inhibition at 100 µM (BXPC-3 [10]): 53%

Ratio IC50 (Homo sapiens [6]): 1.1
Ratio IC50 (Homo sapiens [7]): 1.71
IC50 [8]: 1470 µM
IC50 [9]: 1340 µM
inhibition [1]: 12%
IC50 [12]: 2290 µM
Structure (SMILES): O=C(NCc1nc(-c2cccnc2)n[nH]1)c1cnccn1

inhibition [1]: inactive
Structure (SMILES): COc1ccc(OCC(O)Cn2c(NCCc3ccccc3)nc3c2c(=O)[nH]c(=O)n3C)cc1 (stereo unspecified)

Ratio IC50 (Homo sapiens [6]): 17.7
Ratio IC50 (Homo sapiens [7]): 8.44
IC50 [8]: 1580 µM
IC50 [9]: 89 µM
IC50 [12]: 751 µM
Structure (SMILES): O=C(Nc1ccc(O)c(C(=O)O)c1)c1cccc(NC(=O)c2ccco2)c1
fold change (FC) (BXPC-3 [3]): 1.11
Activity (BXPC-3 [4]): Active
fold change (FC) (L6): 1.2
inhibition at 100 µM (BXPC-3 [10]): 50%
Activity (BXPC-3 [11]): Active
